Data: ChEMBL document CHEMBL2331324, “Synthesis and biological evaluation of guanidino analogues of roscovitine” (Eur J Med Chem, 2013)

What was measured:
[1] = target: Serine/threonine-protein kinase pim-1 (Homo sapiens) (UniProt P11309); assay: Inhibition of recombinant PIM1 (unknown origin) assessed as residual activity using [gamma-33P]ATP as substrate at 1 uM
Method in brief: (§1)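 Selectivity panel run under previously published conditions. Screened at 1 μM in duplicate. Reactions started with [γ-33P]ATP (800 cpm/pmol) at 5, 20 or 50 μM, chosen to be at or below each enzyme's ATP Km. Stopped with phosphoric acid, spotted onto P81 filters. Result expressed as residual kinase activity.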

[2] = target: Serine/threonine-protein kinase PAK 2 (Homo sapiens) (UniProt Q13177); assay: Inhibition of recombinant PAK2 (unknown origin) assessed as residual activity using [gamma-33P]ATP as substrate at 1 uM; method in brief: as §1
[3] = target: Mitogen-activated protein kinase 12 (Homo sapiens) (UniProt P53778); assay: Inhibition of recombinant p38 MAPKgamma (unknown origin) assessed as residual activity using [gamma-33P]ATP as substrate at 1 uM
Method in brief: (§2)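 Kinase panel screen with each compound at 1 µM, in duplicate. Reactions were started with [γ-33P]ATP (800 cpm/pmol) at 5, 20 or 50 µM, chosen per enzyme to be at or below its ATP Km. Reactions were stopped with phosphoric acid and spotted onto P81 filters. Results are given as residual kinase activity.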

[4] = target: Mitogen-activated protein kinase 11 (Homo sapiens) (UniProt Q15759); assay: Inhibition of recombinant p38 MAPKbeta (unknown origin) assessed as residual activity using [gamma-33P]ATP as substrate at 1 uM; method in brief: as §2
[5] = target: Serine/threonine-protein kinase Nek6 (Homo sapiens) (UniProt Q9HC98); assay: Inhibition of recombinant NEK6 (unknown origin) assessed as residual activity using [gamma-33P]ATP as substrate at 1 uM; method in brief: as §1
[6] = target: Mitogen-activated protein kinase kinase kinase 9 (Homo sapiens) (UniProt P80192); assay: Inhibition of recombinant MLK1 (unknown origin) assessed as residual activity using [gamma-33P]ATP as substrate at 1 uM; method in brief: as §1
[7] = target: Dual specificity mitogen-activated protein kinase kinase 1 (Homo sapiens) (UniProt Q02750); assay: Inhibition of recombinant MKK1 (unknown origin) assessed as residual activity using [gamma-33P]ATP as substrate at 1 uM; method in brief: as §1
[8] = target: Maternal embryonic leucine zipper kinase (Homo sapiens) (UniProt Q14680); assay: Inhibition of recombinant MELK (unknown origin) assessed as residual activity using [gamma-33P]ATP as substrate at 1 uM; method in brief: as §1
[9] = target: Tyrosine-protein kinase Lck (Homo sapiens) (UniProt P06239); assay: Inhibition of recombinant LCK (unknown origin) assessed as residual activity using [gamma-33P]ATP as substrate at 1 uM; method in brief: as §1
[10] = target: Mitogen-activated protein kinase 9 (Homo sapiens) (UniProt P45984); assay: Inhibition of recombinant JNK2 (unknown origin) assessed as residual activity using [gamma-33P]ATP as substrate at 1 uM; method in brief: as §1
[11] = target: Mitogen-activated protein kinase 8 (Homo sapiens) (UniProt P45983); assay: Inhibition of recombinant JNK1 (unknown origin) assessed as residual activity using [gamma-33P]ATP as substrate at 1 uM; method in brief: as §1
[12] = target: Insulin receptor-related protein (Homo sapiens) (UniProt P14616); assay: Inhibition of recombinant IRR (unknown origin) assessed as residual activity using [gamma-33P]ATP as substrate at 1 uM
Method in brief: (§3)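 Recombinant kinase panel screened at 1 µM in duplicate. Reactions started with [γ-33P]ATP (800 cpm/pmol) at 5, 20 or 50 µM, chosen to sit at or below each enzyme's ATP Km. Stopped with phosphoric acid and spotted onto P81 filters. Result given as residual kinase activity.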

[13] = target: Inhibitor of nuclear factor kappa-B kinase subunit beta (Homo sapiens) (UniProt O14920); assay: Inhibition of recombinant IKKbeta (unknown origin) assessed as residual activity using [gamma-33P]ATP as substrate at 1 uM; method in brief: as §3
[14] = target: Ephrin type-B receptor 1 (Homo sapiens) (UniProt P54762); assay: Inhibition of recombinant EPH-B1 (unknown origin) assessed as residual activity using [gamma-33P]ATP as substrate at 1 uM; method in brief: as §3
[15] = target: Aurora kinase A/B (Homo sapiens) (UniProt Q96GD4+O14965); assay: Activity at Aurora kinase A/B in human MCF7 cells assessed as histone H3 phosphorylation at Ser10 at 100 uM after 24 hrs by flow cytometry relative to untreated control; assay type: cell-based
Method in brief: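 Flow cytometry on MCF7 cells exposed 24 h to 100 µM. About one million cells fixed in 90% methanol, rehydrated, and labelled with primary antibody to pH3 Ser10, then an Alexa Fluor 488 secondary. Alexa read at 488/525 nm (ex/em). The value is the fraction of pH3-positive cells in treated cultures divided by that in untreated control.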

Homo sapiens = species on record: Homo sapiens; assay: Inhibition of recombinant VEGFR (unknown origin) assessed as residual activity using [gamma-33P]ATP as substrate at 1 uM; method in brief: as §2
[16] = target: High affinity nerve growth factor receptor (Homo sapiens) (UniProt P04629); assay: Inhibition of recombinant TRKA (unknown origin) assessed as residual activity using [gamma-33P]ATP as substrate at 1 uM; method in brief: as §2
[17] = target: Angiopoietin-1 receptor (Homo sapiens) (UniProt Q02763); assay: Inhibition of recombinant TIE2 (unknown origin) assessed as residual activity using [gamma-33P]ATP as substrate at 1 uM; method in brief: as §2
[18] = target: SRSF protein kinase 1 (Homo sapiens) (UniProt Q96SB4); assay: Inhibition of recombinant SRPK1 (unknown origin) assessed as residual activity using [gamma-33P]ATP as substrate at 1 uM; method in brief: as §2
[19] = target: Ribosomal protein S6 kinase alpha-3 (Homo sapiens) (UniProt P51812); assay: Inhibition of recombinant RSK2 (unknown origin) assessed as residual activity using [gamma-33P]ATP as substrate at 1 uM; method in brief: as §2
[20] = target: RAC-alpha serine/threonine-protein kinase (Homo sapiens) (UniProt P31749); assay: Inhibition of recombinant PKB alpha (unknown origin) assessed as residual activity using [gamma-33P]ATP as substrate at 1 uM; method in brief: as §1
[21] = target: Serine/threonine-protein kinase pim-3 (Homo sapiens) (UniProt Q86V86); assay: Inhibition of recombinant PIM3 (unknown origin) assessed as residual activity using [gamma-33P]ATP as substrate at 1 uM; method in brief: as §1
[22] = target: Ephrin type-A receptor 4 (Homo sapiens) (UniProt P54764); assay: Inhibition of recombinant EPH-A4 (unknown origin) assessed as residual activity using [gamma-33P]ATP as substrate at 1 uM; method in brief: as §3
[23] = target: Death-associated protein kinase 1 (Homo sapiens) (UniProt P53355); assay: Inhibition of recombinant DAPK1 (unknown origin) assessed as residual activity using [gamma-33P]ATP as substrate at 1 uM; method in brief: as §3
[24] = target: Calcium/calmodulin-dependent protein kinase type 1 (Homo sapiens) (UniProt Q14012); assay: Inhibition of recombinant CAMK1 (unknown origin) assessed as residual activity using [gamma-33P]ATP as substrate at 1 uM; method in brief: as §3
[25] = target: Tyrosine-protein kinase BTK (Homo sapiens) (UniProt Q06187); assay: Inhibition of recombinant BTK (unknown origin) assessed as residual activity using [gamma-33P]ATP as substrate at 1 uM; method in brief: as §3

SRSF protein kinase 1 (Homo sapiens), sequence (Q96SB4 whole entry): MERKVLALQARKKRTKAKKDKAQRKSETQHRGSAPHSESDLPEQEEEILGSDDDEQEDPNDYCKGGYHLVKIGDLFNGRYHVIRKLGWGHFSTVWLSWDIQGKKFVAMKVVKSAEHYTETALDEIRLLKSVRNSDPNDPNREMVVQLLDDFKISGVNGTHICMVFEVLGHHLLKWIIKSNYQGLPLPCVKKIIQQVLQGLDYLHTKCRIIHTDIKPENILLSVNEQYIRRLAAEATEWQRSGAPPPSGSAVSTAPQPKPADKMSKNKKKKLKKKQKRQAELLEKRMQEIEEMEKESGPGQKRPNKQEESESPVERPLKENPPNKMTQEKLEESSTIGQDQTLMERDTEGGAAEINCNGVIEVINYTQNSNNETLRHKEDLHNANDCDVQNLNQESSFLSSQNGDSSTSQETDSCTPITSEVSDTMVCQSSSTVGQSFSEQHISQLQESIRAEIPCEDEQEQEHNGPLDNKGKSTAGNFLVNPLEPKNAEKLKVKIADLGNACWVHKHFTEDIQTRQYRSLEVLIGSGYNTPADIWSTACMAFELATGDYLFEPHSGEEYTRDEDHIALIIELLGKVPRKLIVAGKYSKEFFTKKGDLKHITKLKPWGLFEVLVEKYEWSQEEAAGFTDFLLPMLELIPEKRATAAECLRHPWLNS
Dual specificity mitogen-activated protein kinase kinase 1 (Homo sapiens), sequence (Q02750 whole entry): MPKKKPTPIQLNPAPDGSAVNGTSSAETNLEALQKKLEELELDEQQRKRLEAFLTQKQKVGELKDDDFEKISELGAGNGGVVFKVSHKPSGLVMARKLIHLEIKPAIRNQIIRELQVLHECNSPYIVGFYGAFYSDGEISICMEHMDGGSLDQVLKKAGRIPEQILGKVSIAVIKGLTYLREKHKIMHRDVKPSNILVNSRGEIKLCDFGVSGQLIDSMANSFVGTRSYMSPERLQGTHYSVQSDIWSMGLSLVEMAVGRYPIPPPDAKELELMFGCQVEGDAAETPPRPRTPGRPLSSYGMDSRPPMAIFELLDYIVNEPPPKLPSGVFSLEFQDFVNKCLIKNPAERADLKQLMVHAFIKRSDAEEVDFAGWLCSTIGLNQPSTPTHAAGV
Maternal embryonic leucine zipper kinase (Homo sapiens), sequence (Q14680 whole entry, looked up): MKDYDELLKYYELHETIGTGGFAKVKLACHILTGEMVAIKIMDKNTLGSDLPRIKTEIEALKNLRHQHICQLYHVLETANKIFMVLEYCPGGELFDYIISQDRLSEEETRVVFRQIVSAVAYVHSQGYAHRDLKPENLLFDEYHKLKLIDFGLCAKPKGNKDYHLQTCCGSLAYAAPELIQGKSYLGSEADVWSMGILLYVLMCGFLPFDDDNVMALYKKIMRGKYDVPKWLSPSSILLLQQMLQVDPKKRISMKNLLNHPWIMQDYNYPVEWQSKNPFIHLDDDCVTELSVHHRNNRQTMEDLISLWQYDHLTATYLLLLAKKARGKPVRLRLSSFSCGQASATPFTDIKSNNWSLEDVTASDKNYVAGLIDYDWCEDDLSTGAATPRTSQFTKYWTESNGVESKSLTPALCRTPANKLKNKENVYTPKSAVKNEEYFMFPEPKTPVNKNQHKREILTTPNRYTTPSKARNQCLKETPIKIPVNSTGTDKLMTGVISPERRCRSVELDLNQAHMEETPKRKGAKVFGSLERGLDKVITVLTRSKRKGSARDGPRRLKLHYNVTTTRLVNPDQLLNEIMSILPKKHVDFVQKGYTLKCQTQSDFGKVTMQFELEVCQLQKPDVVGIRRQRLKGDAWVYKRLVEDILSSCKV
Serine/threonine-protein kinase PAK 2 (Homo sapiens), sequence (Q13177 whole entry): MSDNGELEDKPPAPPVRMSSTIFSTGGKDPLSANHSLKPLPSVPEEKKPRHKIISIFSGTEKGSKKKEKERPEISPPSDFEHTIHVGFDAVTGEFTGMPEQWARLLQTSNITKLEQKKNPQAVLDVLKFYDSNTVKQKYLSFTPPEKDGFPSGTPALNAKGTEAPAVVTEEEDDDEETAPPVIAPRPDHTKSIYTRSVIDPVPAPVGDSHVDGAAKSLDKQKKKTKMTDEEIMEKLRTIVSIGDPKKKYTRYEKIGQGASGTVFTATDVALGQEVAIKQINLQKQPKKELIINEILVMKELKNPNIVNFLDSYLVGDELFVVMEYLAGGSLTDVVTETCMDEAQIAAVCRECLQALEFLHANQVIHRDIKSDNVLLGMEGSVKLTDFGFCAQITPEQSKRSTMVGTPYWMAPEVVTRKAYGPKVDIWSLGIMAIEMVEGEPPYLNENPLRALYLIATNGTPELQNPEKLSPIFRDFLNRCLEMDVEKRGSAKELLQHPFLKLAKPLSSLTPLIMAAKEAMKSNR
Ephrin type-B receptor 1 (Homo sapiens), sequence (P54762 whole entry): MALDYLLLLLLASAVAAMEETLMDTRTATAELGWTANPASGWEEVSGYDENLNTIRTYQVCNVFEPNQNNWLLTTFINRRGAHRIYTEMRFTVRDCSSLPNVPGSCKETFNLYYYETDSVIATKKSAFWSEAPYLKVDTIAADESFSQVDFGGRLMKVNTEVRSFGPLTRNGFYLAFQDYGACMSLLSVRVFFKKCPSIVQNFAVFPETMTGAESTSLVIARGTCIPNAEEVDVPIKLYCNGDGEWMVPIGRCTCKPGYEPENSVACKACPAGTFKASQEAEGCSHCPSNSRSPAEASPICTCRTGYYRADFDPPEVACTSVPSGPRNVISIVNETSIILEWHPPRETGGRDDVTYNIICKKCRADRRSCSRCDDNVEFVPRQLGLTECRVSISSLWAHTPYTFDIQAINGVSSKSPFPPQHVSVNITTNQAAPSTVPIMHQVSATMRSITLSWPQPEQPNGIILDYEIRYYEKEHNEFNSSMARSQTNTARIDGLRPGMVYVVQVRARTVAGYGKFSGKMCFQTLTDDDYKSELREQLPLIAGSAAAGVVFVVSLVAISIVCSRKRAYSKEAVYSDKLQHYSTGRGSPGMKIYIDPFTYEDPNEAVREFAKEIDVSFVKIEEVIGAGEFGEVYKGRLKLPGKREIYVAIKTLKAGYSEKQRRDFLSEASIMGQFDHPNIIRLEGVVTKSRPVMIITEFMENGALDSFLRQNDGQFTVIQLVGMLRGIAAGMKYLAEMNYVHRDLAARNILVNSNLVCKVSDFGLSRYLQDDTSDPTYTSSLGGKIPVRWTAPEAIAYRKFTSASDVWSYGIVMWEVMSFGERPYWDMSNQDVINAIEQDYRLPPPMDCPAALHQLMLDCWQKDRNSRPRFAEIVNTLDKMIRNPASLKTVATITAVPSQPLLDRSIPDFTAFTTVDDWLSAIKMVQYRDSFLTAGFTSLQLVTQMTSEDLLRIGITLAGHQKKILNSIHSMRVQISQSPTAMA
Tyrosine-protein kinase Lck (Homo sapiens), sequence (P06239 2-509 limits assumed): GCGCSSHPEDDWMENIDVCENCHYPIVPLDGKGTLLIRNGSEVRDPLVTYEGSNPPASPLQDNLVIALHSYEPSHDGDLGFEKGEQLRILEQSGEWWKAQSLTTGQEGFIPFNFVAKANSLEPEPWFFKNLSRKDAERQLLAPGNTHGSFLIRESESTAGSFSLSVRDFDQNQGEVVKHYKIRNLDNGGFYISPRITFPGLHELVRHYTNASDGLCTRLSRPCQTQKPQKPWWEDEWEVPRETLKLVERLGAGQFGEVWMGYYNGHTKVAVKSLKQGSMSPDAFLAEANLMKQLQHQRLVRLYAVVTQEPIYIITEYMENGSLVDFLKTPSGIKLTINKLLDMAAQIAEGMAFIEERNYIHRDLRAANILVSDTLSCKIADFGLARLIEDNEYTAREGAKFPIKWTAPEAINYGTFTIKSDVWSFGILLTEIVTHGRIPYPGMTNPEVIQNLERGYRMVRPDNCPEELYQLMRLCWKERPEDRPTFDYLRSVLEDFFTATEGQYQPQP
Mitogen-activated protein kinase 12 (Homo sapiens), sequence (P53778 whole entry): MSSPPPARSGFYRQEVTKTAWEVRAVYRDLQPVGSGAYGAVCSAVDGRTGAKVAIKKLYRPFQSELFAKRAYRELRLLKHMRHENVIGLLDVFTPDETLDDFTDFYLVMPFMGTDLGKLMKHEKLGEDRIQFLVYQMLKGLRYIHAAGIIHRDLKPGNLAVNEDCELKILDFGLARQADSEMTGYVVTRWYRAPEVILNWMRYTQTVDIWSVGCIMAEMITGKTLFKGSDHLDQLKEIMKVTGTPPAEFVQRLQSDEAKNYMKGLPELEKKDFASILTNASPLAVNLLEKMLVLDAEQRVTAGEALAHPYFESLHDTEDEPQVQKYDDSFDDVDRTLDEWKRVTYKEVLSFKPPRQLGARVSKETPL
Aurora kinase A/B (Homo sapiens), sequence (O14965 whole entry, looked up): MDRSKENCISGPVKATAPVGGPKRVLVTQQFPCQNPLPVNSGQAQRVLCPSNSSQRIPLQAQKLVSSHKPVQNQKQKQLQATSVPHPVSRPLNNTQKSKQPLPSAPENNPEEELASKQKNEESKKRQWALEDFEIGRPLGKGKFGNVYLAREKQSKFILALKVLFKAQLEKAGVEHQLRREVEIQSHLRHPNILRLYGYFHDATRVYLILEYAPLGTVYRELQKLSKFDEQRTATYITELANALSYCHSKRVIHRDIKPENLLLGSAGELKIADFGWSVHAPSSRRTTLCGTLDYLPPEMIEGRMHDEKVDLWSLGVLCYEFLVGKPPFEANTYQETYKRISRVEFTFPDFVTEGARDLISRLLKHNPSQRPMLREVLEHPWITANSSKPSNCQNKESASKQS
Aurora kinase A/B (Homo sapiens), sequence (Q96GD4 whole entry, looked up): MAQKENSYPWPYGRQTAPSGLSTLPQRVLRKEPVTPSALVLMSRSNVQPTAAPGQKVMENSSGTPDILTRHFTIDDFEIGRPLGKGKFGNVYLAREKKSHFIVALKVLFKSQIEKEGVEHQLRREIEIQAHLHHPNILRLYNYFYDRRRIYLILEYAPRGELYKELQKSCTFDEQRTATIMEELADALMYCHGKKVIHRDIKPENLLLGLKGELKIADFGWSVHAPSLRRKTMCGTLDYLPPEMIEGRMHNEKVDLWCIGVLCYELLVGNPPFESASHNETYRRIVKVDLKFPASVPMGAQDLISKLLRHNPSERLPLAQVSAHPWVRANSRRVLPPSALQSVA

Row | Activity [1] [%] | Activity [2] [%] | Activity [3] [%] | Activity [4] [%] | Activity [5] [%] | Activity [6] [%] | Activity [7] [%] | Activity [8] [%] | Activity [9] [%] | Activity [10] [%] | Activity [11] [%] | Activity [12] [%] | Activity [13] [%] | Activity [14] [%] | Ratio [15] | Activity (Homo sapiens) [%] | Activity [16] [%] | Activity [17] [%] | Activity [18] [%] | Activity [19] [%] | Structure (SMILES) | other results
1 | 85 | 45 | 77 | 64 | 95 | 25 | 41 | 27 | 13 | 85 | 88 | 19 | 74 | 8 | 0.08 | 6 | 24 | 39 | 22 | 35 | CC[C@H](CO)Nc1nc(NC(=N)N)c2ncn(C(C)C)c2n1 | Activity [20]: 99%; Activity [21]: 64%; Activity [22]: 22%; Activity [23]: 54%; Activity [24]: 35%; Activity [25]: 53%
2 | 71 | 38 | 71 | 66 | 85 | 31 | 28 | 19 | 12 | 73 | 78 | 16 | 76 | 7 | 0.09 | 4 | 28 | 40 | 14 | 71 | CC[C@@H](CO)Nc1nc(NC(=N)N)c2ncn(C(C)C)c2n1 | Activity [20]: 107%; Activity [21]: 44%; Activity [22]: 41%; Activity [23]: 36%; Activity [24]: 24%; Activity [25]: 48%
